Data reported in ChEMBL document CHEMBL1165950, “Design and synthesis of new potent anticancer pyrazoles with high FLT3 kinase inhibitory selectivity” (Bioorg Med Chem, 2010).

Legend:
Assay type in all cases: functional
T47D = assay: Cytotoxicity against human T47D cells assessed as cell growth at 10 uM after 48 hrs by sulforhodamine B assay; conditions: read-out: Activity
NCI/ADR-RES [1] = assay: Cytotoxicity against human NCI/ADR-RES cells assessed as cell growth at 100 nM after 48 hrs by sulforhodamine B assay; conditions: read-out: Activity
[2] = Cytotoxicity against human Hs 578T cells assessed as cell growth at 100 nM after 48 hrs by sulforhodamine B assay; conditions: read-out: Activity
BT-549 = assay: Cytotoxicity against human BT549 cells assessed as cell growth at 100 nM after 48 hrs by sulforhodamine B assay; conditions: BT-549, 48 h, read-out: Activity
Outline: (§1)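 NCI-60 five-dose screen. Cells were grown in RPMI 1640 with 5% FBS and 2 mM L-glutamine, plated at 5000–40,000 cells/well and preincubated for 24 h. Time-zero plates were TCA-fixed. DMSO-solubilized drug was added at five concentrations (10-fold or ½-log serial dilutions) for 48 h at 37 °C, 5% CO2. Cells were TCA-fixed, stained with 0.4% SRB and read at 515 nm. Percent growth used time-zero, control and test absorbances.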

SNB-19 = assay: Cytotoxicity against human SNB19 cells assessed as cell growth at 10 uM; conditions: read-out: Activity
Outline: (§2)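 NCI-60 screen: cells grown in RPMI 1640 with 5% FBS and 2 mM L-glutamine, plated at 5000–40,000 cells/well according to doubling time, and preincubated 24 h at 37 °C, 5% CO2. The single 10 µM dose (DMSO stock) was added, then incubated 48 h. Cells were TCA-fixed and stained with 0.4% SRB, read at 515 nm, and growth % calculated against time-zero and control plates.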

SF-539 [3] = assay: Cytotoxicity against human SF539 cells assessed as cell growth at 1 uM after 48 hrs by sulforhodamine B assay; conditions: SF-539, 48 h, read-out: Activity
HOP-62 [4] = assay: Cytotoxicity against human HOP62 cells assessed as cell growth at 0.001 uM after 48 hrs by sulforhodamine B assay; conditions: HOP-62, 48 h, read-out: Activity
COLO 205 = assay: Cytotoxicity against human COLO205 cells assessed as cell growth at 0.01 uM after 48 hrs by sulforhodamine B assay; conditions: COLO 205, 48 h, read-out: Activity; outline: as §1
HCT-116 = assay: Cytotoxicity against human HCT116 cells assessed as cell growth at 0.01 uM after 48 hrs by sulforhodamine B assay; conditions: HCT-116, 48 h, read-out: Activity
SF-539 [5] = assay: Cytotoxicity against human SF539 cells assessed as cell growth at 0.01 uM after 48 hrs by sulforhodamine B assay; conditions: SF-539, 48 h, read-out: Activity
IGROV-1 = assay: Cytotoxicity against human IGROV1 cells assessed as cell growth at 0.01 uM after 48 hrs by sulforhodamine B assay; conditions: IGROV-1, 48 h, read-out: Activity
HCC 2998 = assay: Cytotoxicity against human HCC2998 cells assessed as cell growth at 0.001 uM after 48 hrs by sulforhodamine B assay; conditions: HCC 2998, 48 h, read-out: Activity
SK-MEL-2 = assay: Cytotoxicity against human SK-MEL-2 cells assessed as cell growth at 0.001 uM after 48 hrs by sulforhodamine B assay; conditions: SK-MEL-2, 48 h, read-out: Activity
UACC-62 = assay: Cytotoxicity against human UACC62 cells assessed as cell growth at 0.001 uM after 48 hrs by sulforhodamine B assay; conditions: UACC-62, 48 h, read-out: Activity
CAKI-1 = assay: Cytotoxicity against human Caki1 cells assessed as cell growth at 0.001 uM after 48 hrs by sulforhodamine B assay; conditions: CAKI-1, 48 h, read-out: Activity
NCI-H460 = assay: Growth inhibition of human NCI-H460 cells after 48 hrs by sulforhodamine B assay; conditions: NCI-H460, 48 h; for CC50: read-out: LC50 (the source's name)
Outline: (§3)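 NCI 60-cell screen, five-dose mode. Cells grown in RPMI 1640 with 5% FBS and 2 mM L-glutamine and plated at 5000-40,000 cells/well according to doubling time. After 24 h preincubation, a Tz plate was TCA-fixed. Five concentrations (10-fold or 1/2 log dilutions) were applied for 48 h at 37 °C. SRB staining read at 515 nm. IC50 taken from [(Ti-Tz)/(C-Tz)]×100 = 50.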

HT-29 [6] = assay: Growth inhibition of human HT-29 cells after 48 hrs by sulforhodamine B assay; conditions: HT-29, 48 h; for CC50: read-out: LC50 (the source's name); outline: as §3
OVCAR-3 = assay: Growth inhibition of human OVCAR-3 cells after 48 hrs by sulforhodamine B assay; conditions: OVCAR-3, 48 h; for CC50: read-out: LC50 (the source's name); outline: as §3
MCF7 = assay: Cytotoxicity against human MCF7 cells assessed as cell growth at 0.01 uM after 48 hrs by sulforhodamine B assay; conditions: MCF7, 48 h, read-out: Activity
MDA-MB-468 = assay: Cytotoxicity against human MDA-MB-468 cells assessed as cell growth at 0.01 uM after 48 hrs by sulforhodamine B assay; conditions: MDA-MB-468, 48 h, read-out: Activity
A549 = assay: Cytotoxicity against human A549 cells assessed as cell growth at 100 nM after 48 hrs by sulforhodamine B assay; conditions: A549, 48 h, read-out: Activity; outline: as §1
NCI-H23 = assay: Cytotoxicity against human NCI-H23 cells assessed as cell growth at 100 nM after 48 hrs by sulforhodamine B assay; conditions: NCI-H23, 48 h, read-out: Activity
NCI/ADR-RES [7] = assay: Cytotoxicity against human NCI/ADR-RES cells assessed as cell growth at 1 uM after 48 hrs by sulforhodamine B assay; conditions: read-out: Activity
A498 = assay: Cytotoxicity against human A498 cells assessed as cell growth at 1 uM after 48 hrs by sulforhodamine B assay; conditions: A498, 48 h, read-out: Activity; outline: as §1
SF-295 = assay: Cytotoxicity against human SF295 cells assessed as cell growth at 10 uM; conditions: read-out: Activity; outline: as §2
HOP-62 [8] = assay: Cytotoxicity against human HOP62 cells assessed as cell growth at 10 uM after 48 hrs by sulforhodamine B assay; conditions: HOP-62, 48 h, read-out: Activity
NCI-H322M = assay: Cytotoxicity against human NCI-H322M cells assessed as cell growth at 10 uM after 48 hrs by sulforhodamine B assay; conditions: read-out: Activity
NCI-H522 = assay: Cytotoxicity against human NCI-H522 cells assessed as cell growth at 10 uM after 48 hrs by sulforhodamine B assay; conditions: NCI-H522, 48 h, read-out: Activity
HT-29 [9] = assay: Cytotoxicity against human HT-29 cells assessed as cell growth at 10 uM after 48 hrs by sulforhodamine B assay; conditions: HT-29, 48 h, read-out: Activity
KM12 = assay: Cytotoxicity against human KM12 cells assessed as cell growth at 10 uM after 48 hrs by sulforhodamine B assay; conditions: KM12, 48 h, read-out: Activity
LOX IMVI = assay: Cytotoxicity against human LOXIMVI cells assessed as cell growth at 10 uM after 48 hrs by sulforhodamine B assay; conditions: read-out: Activity
SN12C = assay: Cytotoxicity against human SN12C cells assessed as cell growth at 10 uM after 48 hrs by sulforhodamine B assay; conditions: read-out: Activity

Compound	growth at 10 µM (T47D) [%]	growth at 0.1 µM (NCI/ADR-RES [1]) [%]	growth at 0.1 µM [2] [%]	growth at 0.1 µM (BT-549) [%]	growth at 10 µM (SNB-19) [%]	growth at 1 µM (SF-539 [3]) [%]	growth at 0.001 µM (HOP-62 [4]) [%]	growth at 0.01 µM (COLO 205) [%]	growth at 0.01 µM (HCT-116) [%]	growth at 0.01 µM (SF-539 [5]) [%]	growth at 0.01 µM (IGROV-1) [%]	growth at 0.001 µM (HCC 2998) [%]	growth at 0.001 µM (SK-MEL-2) [%]	growth at 0.001 µM (UACC-62) [%]	growth at 0.001 µM (CAKI-1) [%]	GI50 (NCI-H460) [µM]	CC50 (NCI-H460) [µM]	GI50 (HT-29 [6]) [µM]	TGI (HT-29 [6]) [µM]	GI50 (OVCAR-3) [µM]	further results
COc1cc(C)cc(-c2c(-c3ccnc(-c4ccc(N(C)C)cc4)c3)cnn2CC#N)c1	6	2	23	-18	26.5	1	99	72	44	79	-3	96	97	96	124	0.0577	4.99	0.0377	0.211	0.03	TGI (NCI-H460): 0.282 µM; CC50 (OVCAR-3): > 100 µM; growth at 0.01 µM (MCF7): 56%; growth at 0.01 µM (MDA-MB-468): -10%; growth at 0.1 µM (A549): 10%; growth at 0.1 µM (NCI-H23): 28%; growth at 1 µM (NCI/ADR-RES [7]): 7%; growth at 1 µM (A498): 17%; growth at 10 µM (SF-295): 4.06%; growth at 10 µM (HOP-62 [8]): 32%; growth at 10 µM (NCI-H322M): 21%; growth at 10 µM (NCI-H522): -52%; growth at 10 µM (HT-29 [9]): -48%; growth at 10 µM (KM12): -49%; growth at 10 µM (LOX IMVI): 10%; growth at 10 µM (SN12C): 16%
COc1cc(C)cc(-c2c(-c3ccnc(-c4ccc(C(C)=O)cc4)c3)cnn2CC#N)c1	-12	83	71	82	73.7	-45	94	102	91	98	94	95	92	93	104	2.41	> 100	3.21	> 100	2.61	CC50 (HT-29 [6]): > 100 µM; TGI (OVCAR-3): 8.05 µM; CC50 (OVCAR-3): > 100 µM; growth at 0.01 µM (MCF7): 92%; growth at 0.01 µM (MDA-MB-468): 84%; growth at 0.1 µM (A549): 83%; growth at 0.1 µM (NCI-H23): 95%; growth at 1 µM (NCI/ADR-RES [7]): 11%; growth at 1 µM (A498): 17%; growth at 10 µM (SF-295): 93.2%; growth at 10 µM (HOP-62 [8]): 11%; growth at 10 µM (NCI-H322M): 70%; growth at 10 µM (NCI-H522): -10%; growth at 10 µM (HT-29 [9]): 6%; growth at 10 µM (KM12): 10%; growth at 10 µM (LOX IMVI): 21%; growth at 10 µM (SN12C): 34%
Cc1cc(O)cc(-c2nn(CC#N)cc2-c2ccnc(-c3ccc(N(C)C)cc3)c2)c1	-44	91	82	87	46.4	-34	92	95	98	92	94	91	94	90	103	2.79	70.5	4.65	20.8	1.91	TGI (NCI-H460): 10.2 µM; CC50 (HT-29 [6]): 93.9 µM; TGI (OVCAR-3): 4.78 µM; CC50 (OVCAR-3): 21.2 µM; growth at 0.01 µM (MCF7): 89%; growth at 0.01 µM (MDA-MB-468): 91%; growth at 0.1 µM (A549): 95%; growth at 0.1 µM (NCI-H23): 98%; growth at 1 µM (NCI/ADR-RES [7]): -10%; growth at 1 µM (A498): 5%; growth at 10 µM (SF-295): 56.9%; growth at 10 µM (HOP-62 [8]): -22%; growth at 10 µM (NCI-H322M): -11%; growth at 10 µM (NCI-H522): -57%; growth at 10 µM (HT-29 [9]): -52%; growth at 10 µM (KM12): -97%; growth at 10 µM (LOX IMVI): -87%; growth at 10 µM (SN12C): -29%
